Reference: ChEMBL document CHEMBL1148474, “Small molecule mitochondrial F1F0 ATPase hydrolase inhibitors as cardioprotective agents. Identification of 4-(N-arylimidazole)-substituted benzopyran derivatives as selective hydrolase inhibitors” (J Med Chem, 2004)

Experiments:
[1] = Inhibitory concentration towards rat mitochondrial F1F0-ATP synthase using a hexokinase / glucose-6-phosphate dehydrogenase coupled assay
Summary of the method: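 ATP synthesis was run in 10 mM HEPES pH 8. Diluted enzyme was mixed with glucose, MgCl2, KPO4, potassium succinate and AMP (to block adenylate kinase) and incubated 30 min with gentle shaking. Inhibitor was then added from 50% DMSO (final DMSO 5%) for 15 min. Coupling enzymes started the reaction, and the rise in A340 was monitored.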

[2] = target: Mitochondrial F1F0 ATP synthase (Rattus norvegicus); assay: Inhibitory concentration towards rat mitochondrial F1F0 ATP hydrolase using a pyruvate kinase / lactate dehydrogenase system
[3] = Inhibitory concentration towards rat mitochondrial F1F0-ATP synthase using a pyruvate kinase / lactate dehydrogenase system

Row | IC50 [1] [µM] | IC50 [2] [µM] | IC50 [3] [µM] | SMILES
1 | 18 |  |  | CC1(C)Oc2ccc(S(=O)(=O)N3CCCCC3)cc2[C@H](N(Cc2ncc[nH]2)c2ccc(Cl)cc2)[C@H]1O
2 | 12 | > 100 |  | CC1(C)Oc2ccc(C#N)cc2[C@H](/N=C(/NC#N)Nc2ccc(Cl)cc2)[C@H]1O
3 | 3.8 | 0.24 |  | CC1(C)Oc2ccc(C#N)cc2[C@@H](N(Cc2ncc[nH]2)c2ccc(Cl)cc2)[C@@H]1O
4 |  | > 100 |  | CC1(C)Oc2ccc(C#N)cc2[C@H](N(Cc2ncco2)c2ccccc2)[C@H]1O
5 |  | 4.2 |  | CC1(C)Oc2ccc(C#N)cc2[C@@H](N(Cc2ncc[nH]2)c2ccccc2)[C@@H]1O
6 |  | 2 |  | CC1(C)Oc2ccc(C#N)cc2[C@H](N(Cc2ncc[nH]2)c2ccccc2)[C@H]1O
7 | 30 |  | > 100 | CC1(C)Oc2ccc(C#N)cc2[C@@H](/N=C(\NC#N)Nc2ccc(Cl)cc2)[C@@H]1O
8 |  | 470 |  | CC1(C)Oc2ccc(C#N)cc2C(N(Cc2ncc[nH]2)c2ccc(Cl)cc2)C1O (racemic)
9 |  | 45 |  | CC1(C)Oc2ccc(C#N)cc2C(Nc2ccc(Cl)cc2)C1O (racemic)
10 | 4 | 0.48 |  | CC1(C)Oc2ccc(C#N)cc2[C@H](N(Cc2ncc[nH]2)c2ccc(Cl)cc2)[C@H]1O [BMS-191095]
11 | > 100 |  |  | COc1ccc(Cl)cc1C(=O)NCCc1ccc(S(=O)(=O)NC(=O)NC2CCCCC2)cc1 [GLYBURIDE]
